# Laboratory results as given in ChEMBL document CHEMBL1132464, “Specific nonpeptide photoprobes as tools for the structural study of the angiotensin II AT(1) receptor” (J Med Chem, 1999).
# How the values were obtained:
# [1] = target: T1, Type-1 angiotensin II receptor A (Rattus norvegicus) (UniProt P25095); assay: The compound was evaluated for irreversible binding to [125I]Sar-AII in CHO cells expressing the Angiotensin II receptor, type 1 without UV irradiation.; format: cell-based
# T1 sequence (whole entry): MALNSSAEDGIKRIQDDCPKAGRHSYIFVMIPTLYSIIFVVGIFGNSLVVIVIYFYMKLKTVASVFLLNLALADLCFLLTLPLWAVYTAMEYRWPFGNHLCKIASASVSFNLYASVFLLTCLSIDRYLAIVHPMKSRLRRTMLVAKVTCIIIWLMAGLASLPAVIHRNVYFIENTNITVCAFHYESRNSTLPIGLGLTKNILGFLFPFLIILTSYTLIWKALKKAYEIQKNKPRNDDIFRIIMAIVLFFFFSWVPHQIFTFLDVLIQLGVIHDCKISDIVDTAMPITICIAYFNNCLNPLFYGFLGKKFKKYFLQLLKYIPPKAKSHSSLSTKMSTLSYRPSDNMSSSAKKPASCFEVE
# Procedure, shortened: (§1)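 CHO cells stably expressing rat AT1A receptor in 24-well clusters; incubated 4 h at 4 °C in dark with photoactivatable ligand (nonpeptide 50 or 10 nM; peptide azido probe 10 nM) in PBS pH 7.4, 5 mM MgCl2, 0.1 mg/mL bacitracin; washed, irradiated or not 5 min at 0 °C, 254 nm; two 30-min 30 °C dissociation incubations; remaining sites titrated with 5 nM [125I]Sar1-AII, 2 h, 4 °C; % of control, triplicates.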
# Oryctolagus cuniculus = species on record: Oryctolagus cuniculus; assay: The compound was evaluated for the inhibition of AII-induced contraction in the rabbit aorta strips.; format: functional
# Procedure, shortened: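 Rabbit aortic rings (4 mm) in 37 °C organ baths, Krebs-Henseleit gassed O2/CO2 95/5, passive tension 2 g, isometric tension recorded; three to five antagonist concentrations, one per ring, against 3 nM AII contraction; IC50 = concentration halving AII response; mean of six experiments.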
# [2] = target: T1, Type-1 angiotensin II receptor A (Rattus norvegicus); assay: The compound was evaluated for irreversible binding to [125I]Sar-AII in CHO cells expressing the Angiotensin II receptor, type 1 with UV irradiation.; format: cell-based; procedure, shortened: as §1
# [3] = target: T2, Type-1 angiotensin II receptor A (Rattus norvegicus, UniProt P25095); assay: The compound was evaluated for the inhibition of [125I]-Sar-AII binding to Angiotensin II receptor, type 1 from purified rat liver membranes.; format: cell membranes, Membrane
# T2 sequence (P25095 whole entry): T1 sequence (whole entry)
# Procedure, shortened: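 Purified rat liver membranes (AT1 only), 10 μg protein/assay, competition against [125I]Sar1-AII tracer for 30 min at 30 °C in 50 mM phosphate pH 7.4, 5 mM MgCl2, 0.1 mg/mL bacitracin, 0.6% Me2SO, no BSA; triplicates; GF/C filtration; Ki via Ekins equation.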
# [4] = target: T2, Type-1 angiotensin II receptor A; assay: The compound was evaluated for the direct binding of tritiated compound to the recombinant Angiotensin II receptor, type 1 stably expressed in CHO cells.; format: cell-based
# Procedure, shortened: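 Intact CHO cells stably expressing rat AT1A, grown to confluence (~5 × 10^5 cells/well), incubated 4 h at 4 °C with graded tritiated ligand in PBS pH 7.4, 5 mM MgCl2, 0.1 mg/mL bacitracin, 0.6% Me2SO; nonspecific binding with excess Sar1-AII or unlabeled nonpeptide; ice-cold washes, NaOH lysis, scintillation counting; Kd by Scatchard analysis, mean of four experiments.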
Compound,Control [1] [%],IC50 (Oryctolagus cuniculus) [nM],Control [2] [%],Ki [3] [nM],Kd [4] [nM]
CCCCc1ncc(CNc2cc(N=[N+]=[N-])ccc2C(=O)O)n1Cc1ccc(C(=O)O)cc1,91,6.3,64,22,
[3H]c1nc(CCCC)n(Cc2ccc(C(=O)O)cc2)c1CNc1ccccc1C(=O)O,,,,,3.5
[3H]c1ccc(S(=O)(=O)NC(=O)c2ccc(Cn3c(CNc4ccccc4C(=O)O)cnc3CCCC)cc2)c(Cl)c1,,,,,1.3
CCCCc1ncc(CNc2ccccc2C(=O)O)n1Cc1ccc(C(=O)NS(=O)(=O)c2ccccc2N=[N+]=[N-])cc1,50,3.5,55,1.5,

# Continued, values first:
Control [1] [%],IC50 (Oryctolagus cuniculus) [nM],Control [2] [%],Ki [3] [nM],Kd [4] [nM],Compound
,0.8,,2.5,,CCCCc1ncc(CNc2ccccc2C(=O)O)n1Cc1ccc(C(=O)NS(=O)(=O)c2ccccc2Cl)cc1
,,,,11.8,[3H]c1nc(CCCC)n(Cc2ccc(C(=O)O)cc2)c1C([3H])Nc1cc(N=[N+]=[N-])ccc1C(=O)O (stereo not given)
,3.6,,12.1,,CCCCc1ncc(CNc2ccccc2C(=O)O)n1Cc1ccc(C(=O)O)cc1
